Experimental data: ChEMBL document CHEMBL3632461 (J Med Chem, 2015)

Tests used:
[1] = Elimination half life in Wistar rat at 1 mg/kg, iv and 3 or 5 mg/kg, po; assay type: ADME, organism-based; conditions: in vivo, read-out: beta t1/2 (converted)
In short: (§1)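 Male CD-1 mice (25−35 g), cannulated Wistar-Han rats (250 g), beagle dogs (12 kg) and cynomolgus monkeys (7 kg), fasted overnight and fed 1.0 or 2.0 h after dosing. iv 1 mg/kg in saline or 12% sulfobutyl ether β-cyclodextrin; po 3 or 5 mg/kg in 0.5% methylcellulose. Parameters calculated from plasma concentration−time data; mean ± SD for n = 3, individual values for n = 2.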

[2] = Apparent permeability across RRCK cells; assay type: ADME, cell-based, Canis lupus familiaris, MDCKII-LE; conditions: dog, MDCK
In short: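 Passive permeability measured in Ralph−Russ canine kidney (RRCK) cells, a low-transporter line isolated from Madin−Darby canine kidney cells; reported as P_app (10⁻⁶ cm/s).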

[3] = target: T1, Myeloperoxidase (Homo sapiens) (UniProt P05164); experiment: Inhibition of peroxidase activity of MPO isolated from human polynuclear leukocytes using Amplex Red as substrate assessed as formation of resorufin by measuring ratio of Kinact to Ki measured every 20 secs by spectrophotometric analysis
T1 sequence (whole entry): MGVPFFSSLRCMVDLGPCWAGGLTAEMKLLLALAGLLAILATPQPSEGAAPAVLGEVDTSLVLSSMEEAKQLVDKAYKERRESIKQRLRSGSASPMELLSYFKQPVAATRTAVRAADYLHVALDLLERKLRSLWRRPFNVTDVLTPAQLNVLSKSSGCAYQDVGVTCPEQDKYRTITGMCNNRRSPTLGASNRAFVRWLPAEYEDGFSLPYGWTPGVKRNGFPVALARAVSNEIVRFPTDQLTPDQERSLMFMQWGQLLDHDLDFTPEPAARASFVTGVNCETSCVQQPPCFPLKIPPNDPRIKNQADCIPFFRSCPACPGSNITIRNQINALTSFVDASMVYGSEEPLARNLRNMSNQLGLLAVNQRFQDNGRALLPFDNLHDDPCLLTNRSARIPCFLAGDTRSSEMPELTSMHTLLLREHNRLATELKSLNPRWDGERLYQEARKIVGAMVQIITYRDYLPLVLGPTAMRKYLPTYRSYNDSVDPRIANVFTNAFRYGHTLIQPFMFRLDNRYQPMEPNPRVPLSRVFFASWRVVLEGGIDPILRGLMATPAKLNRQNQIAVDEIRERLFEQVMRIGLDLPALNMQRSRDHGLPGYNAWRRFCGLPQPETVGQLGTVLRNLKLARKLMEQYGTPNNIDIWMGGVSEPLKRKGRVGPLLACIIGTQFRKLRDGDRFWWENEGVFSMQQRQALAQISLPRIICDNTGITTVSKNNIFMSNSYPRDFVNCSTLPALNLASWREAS
In short: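 Enzyme purified from human polynuclear leukocytes. Buffer: 50 mM sodium phosphate pH 7.4, 150 mM NaCl, 1 mM DTPA, 2 μM H2O2, 30 μM Amplex Red, inhibitor or DMSO. Resorufin fluorescence (ex 530/em 580) read every 20 s at room temperature. Progress curves fitted for kobs at each concentration. kinact/KI derived from the kobs versus [I] fit or slope. Geometric mean of at least two experiments.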

[4] = Volume of distribution at steady state in Beagle dog at 1 mg/kg, iv and 3 or 5 mg/kg, po; assay type: ADME, organism-based, Canis lupus familiaris; conditions: in vivo, read-out: Vdss
In short: (§2)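 Male mice, rats, dogs and cynomolgus monkeys, fasted overnight, fed after dosing. Intravenous dose 1 mg/kg in saline or 12% sulfobutyl ether β-cyclodextrin; oral arm 3 or 5 mg/kg in 0.5% methylcellulose. Steady-state volume derived from plasma concentration−time data; mean ± SD for n = 3, individual values for n = 2.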

[5] = Tmax in Beagle dog at 3 or 5 mg/kg, po; assay type: ADME, organism-based, Canis lupus familiaris; conditions: in vivo
In short: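 Male animals (CD-1 mice 25−35 g, cannulated Wistar-Han rats 250 g, beagle dogs 12 kg, cynomolgus monkeys 7 kg), fasted overnight and fed 1.0 or 2.0 h after dosing, water ad libitum. Oral dose 3 or 5 mg/kg in 0.5% methylcellulose. Parameters calculated from plasma concentration−time data; mean ± SD for n = 3, individual values for n = 2.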

Myeloperoxidase [6] = target: T2, Myeloperoxidase (Homo sapiens, UniProt P05164); experiment: Irreversible inhibition of MPO in LPS-stimulated human whole blood after 4 hrs by Amplex Red/H2O2-based fluorescence plate reader analysis
T2 sequence (P05164 whole entry): T1 sequence (whole entry)
In short: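 Heparinized whole blood from healthy human volunteers, stimulated with bacterial LPS and incubated with compound for 4 h. MPO captured on anti-MPO antibody plates and washed; residual activity measured with Amplex Red and H₂O₂. IC₅₀ reported as geometric mean [90% CI].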

[7] = Plasma clearance in Wistar rat at 1 mg/kg, iv and 3 or 5 mg/kg, po; assay type: ADME, organism-based; in short: as §1
[8] = Elimination half life in Beagle dog at 1 mg/kg, iv and 3 or 5 mg/kg, po; assay type: ADME, organism-based, Canis lupus familiaris; conditions: in vivo, read-out: beta t1/2 (converted); in short: as §1
Myeloperoxidase [9] = target: T2, Myeloperoxidase; experiment: (§3) Inhibition of peroxidase activity of MPO isolated from human polynuclear leukocytes using Amplex Red as substrate assessed as formation of resorufin measured every 20 secs by spectrophotometric analysis
[10] = target: T1, Myeloperoxidase (Homo sapiens); experiment: as §3
[11] = Plasma clearance in Beagle dog at 1 mg/kg, iv and 3 or 5 mg/kg, po; assay type: ADME, organism-based, Canis lupus familiaris; in short: as §1
[12] = Volume of distribution at steady state in Wistar rat at 1 mg/kg, iv and 3 or 5 mg/kg, po; assay type: ADME, organism-based; conditions: in vivo, read-out: Vdss; in short: as §2
[13] = Fraction unbound in human plasma by equilibrium dialysis method; assay type: ADME, cell-free
In short: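 Fraction unbound in human plasma measured by equilibrium dialysis; mean of three individual determinations.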

| SMILES | half-life [1] [h] | Papp [2] [×10⁻⁶ cm/s] | log(ratio) [3] | Vd [4] [L/kg] | Tmax [5] [h] | IC50 (Myeloperoxidase [6]) [nM] | clearance [7] [mL/min/kg] | half-life [8] [h] | Ki (Myeloperoxidase [9]) [nM] | pKinact [10] | clearance [11] [mL/min/kg] | Vd [12] [L/kg] | fraction unbound [13] |
| --- | --- | --- | --- | --- | --- | --- | --- | --- | --- | --- | --- | --- | --- |
| COc1ccc(OC)c(-c2cc(=O)[nH]c(=S)n2CC(N)=O)c1 | 0.38 | 1.1 | 4.09 | 1.03 | 0.63 | 1500 | 37.6 | 2.8 | 347 | 2.38 | 7.07 | 0.83 | 0.6 |
| COc1ccc(-c2cc(=O)[nH]c(=S)n2CCO)c(OC)c1 | 0.25 | 13 | 4.47 | 1.33 | 1.17 | 2000 | 59.3 | 5.3 | 151 | 2.34 | 11.9 | 0.82 | 0.5 |
| COc1ccc(-c2cc(=O)[nH]c(=S)n2CC(N)=O)c(OC)c1 | 0.76 | 0.8 | 4.03 | 0.3 | 1.5 | 2600 | 35.1 | 3.4 | 372 | 2.41 | 1.31 | 1.23 | 0.5 |
| COc1ccc(Cl)cc1-c1cc(=O)[nH]c(=S)n1CC(N)=O [PF-06282999] | 0.75 | 1.6 |  | 0.54 | 0.7 |  | 41.8 | 2.2 |  | 2.43 | 3.39 | 2.13 |  |
| COc1ccc(-c2cc(=O)[nH]c(=S)n2CCN)c(OC)c1 | 1.1 | 3.5 | 4.13 | 3.66 | 1.3 | 500 | 70.3 | 5.7 | 174 | 2.61 | 13.4 | 3.71 | 0.7 |
